The results in this text go back to ChEMBL document CHEMBL4257580, “Tanshinone-IIA-Based Analogues of Imidazole Alkaloid Act as Potent Inhibitors To Block Breast Cancer Invasion and Metastasis in Vivo” (J Med Chem, 2018).

By IC50 is commonly meant the concentration that gives 50% inhibition. A lower IC50 goes with higher potency.

The subject of test [1] is HeLa. The test can be described thus: Antiproliferative activity against human HeLa cells after 72 hrs by MTT assay. Format: functional, cell-based. The method, boiled down: (§1)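 A549, HeLa, HepG2 and normal liver L02 cells kept in DMEM with 10% FBS at 37 °C under 5% CO2. Plated at 5×10^3 cells/well for 24 h, then treated with graded concentrations for 72 h. Viability measured by MTT reduction (5 h), formazan dissolved in DMSO and read at 570 nm. Three repeats.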
For orientation: Formazan colour is commonly taken as a measure of viable cells.

Test [2] concerns HepG2. Kind of test: Antiproliferative activity against human HepG2 cells after 72 hrs by MTT assay. Format: functional, cell-based. The note with it: HepG2, 72 h. The procedure, abridged:
as §1

Test [3] has as its system MDA-MB-231. The test can be described thus: Cell cycle arrest in human MDA-MB-231 cells assessed as accumulation at G2 phase at 15 uM after 72 hrs by propidium iodide staining based flow cytometry (reference value: 8%). The test is classed as functional. (In flow cytometry, cells or beads pass a laser one at a time.)
In test [4] the test system is MDA-MB-231. Kind of test: Induction of apoptosis in human MDA-MB-231 cells assessed as late apoptotic cells at 10 uM after 72 hrs by annexin-V/propidium iodide double staining based flow cytometry (reference value: 0.12%). The test is classed as functional.
The test system of test [5] is MDA-MB-231. Kind of test: Cell cycle arrest in human MDA-MB-231 cells assessed as accumulation at G2 phase at 10 uM after 72 hrs by propidium iodide staining based flow cytometry (reference value: 8%). The test is classed as functional.
The test system of test [6] is MDA-MB-231. Kind of test: Induction of apoptosis in human MDA-MB-231 cells assessed as early apoptotic cells at 10 uM after 72 hrs by annexin-V/propidium iodide double staining based flow cytometry (reference value: 0.02%). The test is classed as functional.
Test [7] relates to MDA-MB-231. Kind of test: Cell cycle arrest in human MDA-MB-231 cells assessed as accumulation at G1 phase at 10 uM after 72 hrs by propidium iodide staining based flow cytometry (reference value: 49.40%). The test is classed as functional.
Test [8] relates to MDA-MB-231. The test can be described thus: Antimigratory activity in human MDA-MB-231 cells up to 72 hrs by wound healing assay. The test is classed as functional, cell-based. The procedure, abridged: (§2)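 Scratch assay: 1×10^5 cells/well grown to more than 80% confluence and wounded with a pipette tip. Cells then incubated with 0, 3 or 6 μM in serum-free DMEM for 72 h. The same field was imaged repeatedly over 3 days. Migration rate is wound filling, averaged over 10 fields; three independent experiments, mean ± SD.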

Test [9] concerns MDA-MB-231. The test can be described thus: Induction of apoptosis in human MDA-MB-231 cells assessed as up-regulation cleaved caspase3 expression at 5 to 15 uM after 72 hrs by Western blot analysis. Format: functional, cell-based. The method, boiled down:
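Cells treated with 0, 5, 10 or 15 μM for 72 h. Lysates quantified by BCA, equal protein resolved on 10% tricine SDS-PAGE and transferred to nitrocellulose. Membranes blocked in 5% milk/TBST, then primary antibodies 1:1000 overnight at 4 °C and HRP secondary 1:2000 for 1 h at room temperature. Three independent experiments.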
On the technique in general: In western blotting, separated proteins are transferred to a membrane and probed.

In test [10] the test system is MDA-MB-231. The test can be described thus: Induction of apoptosis in human MDA-MB-231 cells assessed as early apoptotic cells at 15 uM after 72 hrs by annexin-V/propidium iodide double staining based flow cytometry (reference value: 0.02%). The test is classed as functional.
In test [11] the test system is MDA-MB-231. Kind of test: Induction of DNA damage in human MDA-MB-231 cells assessed as increase in olive tail moment at 10 to 20 uM by comet assay. The test is classed as functional, cell-based. The method, boiled down:
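Neutral comet assay on cells treated with 0, 10 or 20 μM for 24 h. DNA stained with SYBR Green I and imaged by fluorescence microscopy. Olive tail moment measured on 50 randomly selected cells per slide.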

Test [12] deals with MDA-MB-231. The test can be described thus: Antimetastasis activity in human MDA-MB-231 cells assessed as changes in cell morphology at 5 to 10 uM after 24 hrs by based laser confocal microscopy.
Test [13] relates to A549. Kind of test: Antiproliferative activity against human A549 cells after 72 hrs by MTT assay. The test is classed as functional, cell-based. The conditions noted are these: A549, 72 h. The method, boiled down: as §1
Test [14] concerns MDA-MB-231. The test can be described thus: Induction of apoptosis in human MDA-MB-231 cells assessed as late apoptotic cells at 5 uM after 72 hrs by annexin-V/propidium iodide double staining based flow cytometry (reference value: 0.12%). Format: functional.
Test [15] has as its system MDA-MB-231. Kind of test: Antimetastasis activity in human MDA-MB-231 cells assessed reduction in stress fibers by measuring F-actin protein expression at 5 to 10 uM after 24 hrs by immunofluorescence based assay.
The subject of test [16] is MDA-MB-231. The test can be described thus: Antimetastasis activity in human MDA-MB-231 cells assessed reduction in number of paxillins at 5 to 10 uM after 24 hrs by immunofluorescence based assay.
In test [17] the test system is MDA-MB-231. Kind of test: Antimigratory activity in human MDA-MB-231 cells at 3 uM up to 72 hrs by wound healing assay relative to control. Format: functional. The procedure, abridged:
as §2

Test [18] concerns MDA-MB-231. The test can be described thus: Cell cycle arrest in human MDA-MB-231 cells assessed as accumulation at S phase at 10 uM after 72 hrs by propidium iodide staining based flow cytometry (reference value: 42.60%). Format: functional.
Test [19] concerns MDA-MB-231. The test can be described thus: Induction of DNA damage in human MDA-MB-231 cells assessed as down-regulation of AKT expression at 2 to 15 uM by Western blot analysis. Format: functional, cell-based.
Test [20] has as its system MDA-MB-231. Kind of test: Induction of morphological changes in human MDA-MB-231 cells assessed as roughening of cell membrane surface with large and numerous particles at 5 to 20 uM after 72 hrs. Format: functional, cell-based.

Calls of active or inactive are those of the source. The rule behind the calls is not given here.

As for `Cc1coc2c3ccc4c(c3c3[nH]c(-c5ccc(O)cc5)nc3c12)CCCC4(C)C`, the 50% inhibitory concentration (IC50) in [1] was 39.8 µM; in [2], 21.2 µM; in test [13] it was 6.9 µM. Also, the Activity was 10.12% in test [3]; 0.35% in [4]; 13.01% in test [5]; 3.87% in [6]; 35.49% in [7]; “Dose-dependent effect” in test [8]. Besides, the Activity is 6.73% in [10], 0.43% in test [14], below 50% in [17] and 51.5% in test [18]. Also, the result in test [9], in [11], in test [12], in [15], in [16] and in test [19] was Active. In test [20], the outcome was Active.
